Converted amounts (≈) assume the structure as drawn.
Columns and labels:
Staphylococcus aureus [1] = assay: Antibacterial activity against Staphylococcus aureus ATCC 6538 after 24 hrs by microdilution method; format: functional; settings: ATCC 6538, 24 h
Method in brief: (§1)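 Broth microdilution in 96-well plates. Bacterial suspensions were adjusted in sterile saline to 1.0 × 10⁵ CFU/ml, prepared daily and kept at 4 °C. Compound was added to LB broth with 1.0 × 10⁴ CFU per well and shaken at 160 rpm for 24 h at […] (so in the source). MIC is the lowest concentration with no visible growth under a binocular microscope. OD655 was also read. Duplicate, repeated three times.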

Bacillus cereus [2] = assay: Antibacterial activity against clinical isolate of Bacillus cereus after 24 hrs by microdilution method; format: functional; method in brief: as §1
Micrococcus flavus [3] = assay: Antibacterial activity against Micrococcus flavus ATCC 10240 after 24 hrs by microdilution method; format: functional; settings: ATCC 10240, 24 h; method in brief: as §1
Listeria monocytogenes [4] = assay: Antibacterial activity against Listeria monocytogenes NCTC 7973 after 24 hrs by microdilution method; format: functional; settings: NCTC 7973, 24 h; method in brief: as §1
Pseudomonas aeruginosa [5] = assay: Antibacterial activity against Pseudomonas aeruginosa ATCC 27853 after 24 hrs by microdilution method; format: functional; settings: ATCC 27853, 24 h; method in brief: as §1
Salmonella typhimurium [6] = assay: Antibacterial activity against Salmonella Typhimurium ATCC 13311 after 24 hrs by microdilution method; format: functional, Salmonella enterica subsp. enterica serovar Typhimurium; settings: Salmonella enterica, ATCC 13311, 24 h; method in brief: as §1
Escherichia coli [7] = assay: Antibacterial activity against Escherichia coli ATCC 35210 after 24 hrs by microdilution method; format: functional; settings: ATCC 35210, 24 h; method in brief: as §1
Enterococcus faecalis [8] = assay: Antibacterial activity against Enterococcus faecalis isolated from human after 24 hrs by microdilution method; format: functional; method in brief: as §1
Staphylococcus aureus [9] = assay: Antibacterial activity against Staphylococcus aureus ATCC 6538 incubated for 24 hrs followed by serial sub-cultivation for 24 hrs by microdilution method; format: functional; settings: ATCC 6538, 24 h
Method in brief: (§2)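 MBC: after the 24 h LB broth microdilution (1.0 × 10⁴ CFU per well, 160 rpm), wells were serially sub-cultured into fresh broth plates and incubated a further 24 h. MBC is the lowest concentration with no visible growth, taken as 99.5% killing of the original inoculum. Duplicate, repeated three times.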

Bacillus cereus [10] = assay: Antibacterial activity against clinical isolate of Bacillus cereus incubated for 24 hrs followed by serial sub-cultivation for 24 hrs by microdilution; format: functional; method in brief: as §2
Micrococcus flavus [11] = assay: Antibacterial activity against Micrococcus flavus ATCC 10240 incubated for 24 hrs followed by serial sub-cultivation for 24 hrs by microdilution; format: functional; settings: ATCC 10240, 24 h; method in brief: as §2
Listeria monocytogenes [12] = assay: Antibacterial activity against Listeria monocytogenes NCTC 7973 incubated for 24 hrs followed by serial sub-cultivation for 24 hrs by microdilution; format: functional; settings: NCTC 7973, 24 h; method in brief: as §2
Pseudomonas aeruginosa [13] = assay: Antibacterial activity against Pseudomonas aeruginosa ATCC 27853 incubated for 24 hrs followed by serial sub-cultivation for 24 hrs by microdilution; format: functional; settings: ATCC 27853, 24 h; method in brief: as §2
Salmonella typhimurium [14] = assay: Antibacterial activity against Salmonella Typhimurium ATCC 13311 incubated for 24 hrs followed by serial sub-cultivation for 24 hrs by microdilution; format: functional, Salmonella enterica subsp. enterica serovar Typhimurium; settings: Salmonella enterica, ATCC 13311, 24 h; method in brief: as §2
Escherichia coli [15] = assay: Antibacterial activity against Escherichia coli ATCC 35210 incubated for 24 hrs followed by serial sub-cultivation for 24 hrs by microdilution; format: functional; settings: ATCC 35210, 24 h; method in brief: as §2
Enterococcus faecalis [16] = assay: Antibacterial activity against Enterococcus faecalis isolated from human incubated for 24 hrs followed by serial sub-cultivation for 24 hrs by microdilution; format: functional; method in brief: as §2
Aspergillus ochraceus [17] = assay: Antifungal activity against Aspergillus ochraceus ATCC 12066 after 72 hrs by serial dilution technique; format: functional; settings: ATCC 12066, 72 h
Method in brief: (§3)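 Modified microdilution in 96-well plates. Fungi were kept on malt agar at 4 °C. Spores were washed off in sterile 0.85% saline with 0.1% Tween 80. Compounds were dissolved at 1 mg/ml in 5% DMSO with 0.1% Tween 80 and added to malt broth with inoculum. Plates were shaken at 160 rpm for 72 h at 28 °C. Duplicate, repeated three times.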

Aspergillus niger [18] = assay: Antifungal activity against Aspergillus niger ATCC 6275 after 72 hrs by serial dilution technique; format: functional; settings: ATCC 6275, 72 h; method in brief: as §3
Aspergillus flavus [19] = assay: Antifungal activity against Aspergillus flavus ATCC 9643 after 72 hrs by serial dilution technique; format: functional; settings: ATCC 9643, 72 h; method in brief: as §3
Talaromyces funiculosus [20] = assay: Antifungal activity against Penicillium funiculosum ATCC 36839 after 72 hrs by serial dilution technique; format: functional; settings: ATCC 36839, 72 h; method in brief: as §3
Penicillium ochrochloron [21] = assay: Antifungal activity against Penicillium ochrochloron ATCC 9112 after 72 hrs by serial dilution technique; format: functional; settings: ATCC 9112, 72 h; method in brief: as §3
Trichoderma viride [22] = assay: Antifungal activity against Trichoderma viride IAM 5061 after 72 hrs by serial dilution technique; format: functional; settings: IAM 5061, 72 h; method in brief: as §3
Candida albicans [23] = assay: Antifungal activity against Candida albicans isolated from human after 72 hrs by serial dilution technique; format: functional; method in brief: as §3
Aspergillus ochraceus [24] = assay: Antifungal activity against Aspergillus ochraceus ATCC 12066 incubated for 72 hrs followed by serial sub-cultivation for 72 hrs by serial dilution technique; format: functional; settings: ATCC 12066, 72 h
Method in brief: (§4)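 MFC: material from 72 h malt broth microdilution wells was serially sub-cultured into fresh broth plates and incubated a further 72 h at 28 °C. Fungicidal concentration is taken from growth after sub-culture. Duplicate, repeated three times.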

Aspergillus fumigatus [25] = assay: Antifungal activity against Aspergillus fumigatus isolated from human incubated for 72 hrs followed by serial sub-cultivation for 72 hrs by serial dilution technique; format: functional; method in brief: as §4
Aspergillus niger [26] = assay: Antifungal activity against Aspergillus niger ATCC 6275 incubated for 72 hrs followed by serial sub-cultivation for 72 hrs by serial dilution technique; format: functional; settings: ATCC 6275, 72 h; method in brief: as §4
Aspergillus flavus [27] = assay: Antifungal activity against Aspergillus flavus ATCC 9643 incubated for 72 hrs followed by serial sub-cultivation for 72 hrs by serial dilution technique; format: functional; settings: ATCC 9643, 72 h; method in brief: as §4
Talaromyces funiculosus [28] = assay: Antifungal activity against Penicillium funiculosum ATCC 36839 incubated for 72 hrs followed by serial sub-cultivation for 72 hrs by serial dilution technique; format: functional; settings: ATCC 36839, 72 h; method in brief: as §4
Penicillium ochrochloron [29] = assay: Antifungal activity against Penicillium ochrochloron ATCC 9112 incubated for 72 hrs followed by serial sub-cultivation for 72 hrs by serial dilution technique; format: functional; settings: ATCC 9112, 72 h; method in brief: as §4
Trichoderma viride [30] = assay: Antifungal activity against Trichoderma viride IAM 5061 incubated for 72 hrs followed by serial sub-cultivation for 72 hrs by serial dilution technique; format: functional; settings: IAM 5061, 72 h; method in brief: as §4
Candida albicans [31] = assay: Antifungal activity against Candida albicans isolated from human incubated for 72 hrs followed by serial sub-cultivation for 72 hrs by serial dilution technique; format: functional; method in brief: as §4
Pseudomonas aeruginosa [32] = assay: Ratio of ampicillin MIC to compound MIC for Pseudomonas aeruginosa ATCC 27853; format: functional
Aspergillus ochraceus [33] = assay: Ratio of bifonazole to compound for Aspergillus ochraceus ATCC 12066; format: functional
Aspergillus niger [34] = assay: Ratio of bifonazole to compound for Aspergillus niger ATCC 6275; format: functional
Talaromyces funiculosus [35] = assay: Ratio of bifonazole to compound for Penicillium funiculosum ATCC 36839; format: functional
Penicillium ochrochloron [36] = assay: Ratio of bifonazole to compound for Penicillium ochrochloron ATCC 9112; format: functional
Trichoderma viride [37] = assay: Ratio of bifonazole to compound for Trichoderma viride IAM 5061; format: functional
Candida albicans [38] = assay: Ratio of bifonazole to compound for Candida albicans isolated from human; format: functional
Aspergillus ochraceus [39] = assay: Ratio of ketoconazole to compound for Aspergillus ochraceus ATCC 12066; format: functional
Aspergillus fumigatus [40] = assay: Ratio of ketoconazole to compound for Aspergillus fumigatus isolated from human; format: functional
Penicillium ochrochloron [41] = assay: Ratio of ketoconazole to compound for Penicillium ochrochloron ATCC 9112; format: functional
Candida albicans [42] = assay: Ratio of ketoconazole to compound for Candida albicans isolated from human; format: functional
Aspergillus ochraceus [43] = assay: Antifungal activity against Aspergillus ochraceus after 72 hrs by serial dilution technique

MIC (Staphylococcus aureus [1]): 94.6 µM (≈ 30 µg/mL)
MIC (Bacillus cereus [2]): 47.3 µM (≈ 15 µg/mL)
MIC (Micrococcus flavus [3]): 63.1 µM (≈ 20 µg/mL)
MIC (Listeria monocytogenes [4]): 94.6 µM (≈ 30 µg/mL)
MIC (Pseudomonas aeruginosa [5]): 78.9 µM (≈ 25 µg/mL)
MIC (Salmonella typhimurium [6]): 47.3 µM (≈ 15 µg/mL)
MIC (Escherichia coli [7]): 63.1 µM (≈ 20 µg/mL)
MIC (Enterococcus faecalis [8]): 47.3 µM (≈ 15 µg/mL)
MIC (Aspergillus ochraceus [17]): 63.1 µM (≈ 20 µg/mL)
MIC (Aspergillus niger [18]): 63.1 µM (≈ 20 µg/mL)
MIC (Aspergillus flavus [19]): 63.1 µM (≈ 20 µg/mL)
MIC (Talaromyces funiculosus [20]): 31.5 µM (≈ 10 µg/mL)
MIC (Penicillium ochrochloron [21]): 63.1 µM (≈ 20 µg/mL)
MIC (Trichoderma viride [22]): 47.3 µM (≈ 15 µg/mL)
MIC (Candida albicans [23]): 31.5 µM (≈ 10 µg/mL)
MIC (Aspergillus ochraceus [43]): 63.1 µM (≈ 20 µg/mL)
SMILES: CCNc1nc(C)c(C(=O)/C=C/c2cccc([N+](=O)[O-])c2)s1
MBC (Staphylococcus aureus [9]): 94.6 µM (≈ 30 µg/mL)
MBC (Bacillus cereus [10]): 63.1 µM (≈ 20 µg/mL)
MBC (Micrococcus flavus [11]): 94.6 µM (≈ 30 µg/mL)
MBC (Listeria monocytogenes [12]): 94.6 µM (≈ 30 µg/mL)
MBC (Pseudomonas aeruginosa [13]): 78.9 µM (≈ 25 µg/mL)
MBC (Salmonella typhimurium [14]): 63.1 µM (≈ 20 µg/mL)
MBC (Escherichia coli [15]): 78.9 µM (≈ 25 µg/mL)
MBC (Enterococcus faecalis [16]): 63.1 µM (≈ 20 µg/mL)
MFC (Aspergillus ochraceus [24]): 78.8 µM (≈ 25 µg/mL)
MFC (Aspergillus fumigatus [25]): 78.8 µM (≈ 25 µg/mL)
MFC (Aspergillus niger [26]): 78.8 µM (≈ 25 µg/mL)
MFC (Aspergillus flavus [27]): 78.8 µM (≈ 25 µg/mL)
MFC (Talaromyces funiculosus [28]): 63.1 µM (≈ 20 µg/mL)
MFC (Penicillium ochrochloron [29]): 78.8 µM (≈ 25 µg/mL)
MFC (Trichoderma viride [30]): 63.1 µM (≈ 20 µg/mL)
MFC (Candida albicans [31]): 63.1 µM (≈ 20 µg/mL)
Ratio (Pseudomonas aeruginosa [32]): 10
Ratio (Aspergillus ochraceus [33]): 10
Ratio (Aspergillus niger [34]): 10
Ratio (Talaromyces funiculosus [35]): 10
Ratio (Penicillium ochrochloron [36]): 10
Ratio (Trichoderma viride [37]): 10
Ratio (Candida albicans [38]): 10
Ratio (Aspergillus ochraceus [39]): 10
Ratio (Aspergillus fumigatus [40]): 10
Ratio (Penicillium ochrochloron [41]): 10
Ratio (Candida albicans [42]): 10

— ChEMBL document CHEMBL1926569, “Novel (E)-1-(4-methyl-2-(alkylamino)thiazol-5-yl)-3-arylprop-2-en-1-ones as potent antimicrobial agents” (2011)
